Series [1] has as its system SMN2 expression. Briefly: SMN2-luciferase reporter assay. In kind it is cell-based. The following applies: for activity in the luciferase reporter assay (in words): SAR statements in the text. Put shortly:
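Reporter cells carrying the SMN2-luciferase construct were exposed to test compound at 0.1–50 μM, with DMSO (0.1%) controls. Luciferase signal gave dose-response curves, from which EC50 and percent maximum increase in SMN2 expression were taken. Values are mean ± S.E.M.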
For orientation: Reporter assays use an easily measured gene product as a stand-in for the process of interest.

Series [2] is described as follows: aqueous solubility. It counts as physicochemical.
Series [3] in a line: stability in mouse microsomes. It counts as in vitro ADME.
In series [4] the test system is SMN1-luciferase construct. Briefly: SMN1-luciferase construct expression. It counts as cell-based.
The test system of series [5] is SMN-luciferase reporter transcripts. Briefly: qRT-PCR analysis of SMN-luciferase reporter transcripts. In kind it is cell-based. The following applies: 24 hours required for full activation. On the technique in general: In qPCR the cycle at which signal appears reflects the starting amount.
For series [6], the system named is SMNΔ7 mice. The experiment in a line: preliminary efficacy study in SMNΔ7 mice. The following applies: 20 mg/kg i.p. once daily from PND 2, compared to vehicle. In kind it is in vivo, mouse.
Series [7] has as its system SMN2 expression. The following applies: hit compounds from high-throughput screening; cited from earlier work.

The source of these data is article PMC5701662 (Bioorganic & medicinal chemistry letters, 2017).

“Also recorded” adds a separate entry of the source.

On to `COc1ccc2c(c1OC)C(c1cc(Br)ccc1F)CC(=O)N2` (centres unmarked) [5a], for which the “activity in the luciferase reporter assay (in words)” value (“activity” below) in series [1] is listed as “complete loss of activity”. For `COc1cc2c(c(OC)c1)C(c1cc(Br)ccc1F)CC(=O)N2` (centres unmarked) [5b], the “activity” value in series [1] is recorded as “complete loss of activity”. By EC50 is commonly meant the concentration at which the effect is half-maximal. Low values mean an effect from little substance, high ones a need for much substance. With `COc1cc2c(c(OC)c1OC)C(c1ccccc1F)CC(=O)N2` (centres unmarked) [5c], in series [1], the EC50 was above 50 µM and the “activity” value was “complete loss in activity”. For `COc1cc2c(c(OC)c1OC)C(c1cccc(Br)c1)CC(=O)N2` (centres unmarked) [5d], in series [1], the EC50 is above 50 µM and the “activity” value is “complete loss in activity”. Regarding `COc1cc2c(c(OC)c1OC)C(c1cc(F)ccc1F)CC(=O)N2` (centres unmarked) [5f], in series [1], the EC50 is above 50 µM and the “activity” value was “not active”. The corresponding values for `COc1cc2c(c(OC)c1OC)C(c1cc(C#N)ccc1F)CC(=O)N2` (centres unmarked) [5g] are above 50 µM and “not active”. As to `COc1cc2c(c(OC)c1OC)C(c1cc([N+](=O)[O-])ccc1F)CC(=O)N2` (centres unmarked) [5h], in series [1], the concentration giving a half-maximal response (EC50) is above 50 µM and the “activity” value is recorded as “not active”.

Turning to `COc1cc2c(c(OC)c1OC)C(c1cc(C(N)=O)ccc1F)CC(=O)N2` (centres unmarked) [5i], in series [1], the EC50 is above 50 µM and the “activity” value is on record as “not active”. For `COc1cc2c(c(OC)c1OC)C(c1cccc(Cl)c1Cl)CC(=O)N2` (centres unmarked) [5j], in that order: above 50 µM and “inactive”.

Consider `COc1cc2c(c(OC)c1OC)C(c1ccc(Cl)cc1Cl)CC(=O)N2` (centres unmarked) [5k], for which, in series [1], the EC50 is above 50 µM and the “activity” value was “inactive”. For `COc1cc2c(c(OC)c1OC)C(c1ccc(F)c(F)c1)CC(=O)N2` (centres unmarked) [5l], in series [1], the EC50 was above 50 µM and the “activity” value was “inactive”. The corresponding values for `COc1cc2c(c(OC)c1OC)C(c1ccc(Cl)c(Cl)c1)CC(=O)N2` (centres unmarked) [5m] are above 50 µM and “inactive”.

For `COc1cc2c(c(OC)c1OC)C(c1cc(Br)ccc1F)CC(=O)N2C` (centres unmarked) [6a], the “activity” value in series [1] is “inactive”.

As for `COc1cc2c(c(OC)c1OC)C(c1cc(Br)ccc1F)C(C)C(=O)N2` (centres unmarked) [6b], the “activity” value in series [1] was “inactive”. For the compound `COc1cc2c(c(OC)c1OC)C(c1cc(Cl)ccc1F)NC(=O)N2` (centres unmarked) [9a], the “activity” value in series [1] was “improved potency and efficacy; also recorded: very promising activity”. Besides, the “SMN-luciferase protein expression from the SMN2-luciferase construct” value in series [1] (secondary characterisation) is recorded as “increased SMN-luciferase protein expression”. Moreover, in series [2], the “aqueous solubility (in words)” value was “improved aqueous solubility”. Moreover, in series [3], the “stability in mouse microsomes (in words)” value is “promising stability”. Moreover, the “SMN-luciferase protein expression from the SMN1-luciferase construct” value in series [4] was “increased SMN-luciferase protein expression”. For the same compound, in series [5], the “amount of exon 7 included transcripts” value is given as “corresponding increase” and the “amount of total SMN-luciferase reporter transcripts” value is given as “increased”. The “ability to right themselves” value in series [6] is listed as “increase in the ability to right themselves”. As to `COc1cc2c(c(OC)c1OC)C(c1ccccc1F)N(C)C(=O)N2` (centres unmarked) [9b], in series [1], the 50% effective concentration (EC50) was 10 µM and the “activity” value is reported as “less active; also recorded: partial, but not a complete, loss in activity”. Moreover, the Emax in series [1] (read-out: percent maximum increase in SMN2 expression) was 100%.

In the case of `CCCN1C(=O)Nc2cc(OC)c(OC)c(OC)c2C1c1cccc(Cl)c1` (centres unmarked) [9c], in series [1], the “activity” value was “inactive; also recorded: partial, but not a complete, loss in activity”. In the case of `COc1cc2c(c(OC)c1OC)C(c1cccc(F)c1)NC(=O)N2` (centres unmarked) [9d], the “activity” value in series [1] is “retained some activity”.

For the compound `COc1cc2c(c(OC)c1OC)C(c1ccc(F)cc1)NC(=O)N2` (centres unmarked) [9e], the “activity” value in series [1] is recorded as “retained some activity”. The compound `COc1cc2c(c(OC)c1OC)C(c1ccccc1Cl)NC(=O)N2` (centres unmarked) [9f] displayed an EC50 in series [1] above 50 µM. For `COc1cc2c(c(OC)c1OC)C(c1ccc(Cl)cc1)NC(=O)N2` (centres unmarked) [9g], the “activity” value in series [1] is “retained some activity”. `COc1ccccc1C1NC(=O)Nc2cc(OC)c(OC)c(OC)c21` (centres unmarked) [9h] yielded an EC50 in series [1] above 50 µM. The same measure, in the same setting: in the case of `COc1ccc(C2NC(=O)Nc3cc(OC)c(OC)c(OC)c32)cc1` (centres unmarked) [9j] it was above 50 µM. For `COc1cc2c(c(OC)c1OC)C(c1cc(-c3ccccc3)ccc1F)NC(=O)N2` (centres unmarked) [9l], in series [1], the EC50 was above 50 µM and the “activity” value is “inactive”. For `COc1cc2c(c(OC)c1OC)C(c1cc(C#N)ccc1F)NC(=O)N2` (centres unmarked) [9m], in that order: above 50 µM and “inactive”.

Take `COc1cc2c(c(OC)c1OC)C(c1cc(F)ccc1F)NC(=O)N2` (centres unmarked) [9n]: the “activity” value in series [1] is “less active”. Turning to `COc1ccc(F)c(C2NC(=O)Nc3cc(OC)c(OC)c(OC)c32)c1` (centres unmarked) [9o], in series [1], the EC50 was above 50 µM and the “activity” value is “inactive”.

For the compound `COc1cc2c(c(OC)c1OC)C(c1ccc(Cl)cc1F)NC(=O)N2` (centres unmarked) [9p], the “activity” value in series [1] is “tolerated”. Regarding `COc1cc(Cl)ccc1C1NC(=O)Nc2cc(OC)c(OC)c(OC)c21` (centres unmarked) [9q], the “activity” value in series [1] is listed as “activity was restored”. On the same count and under the same terms, next, `COc1ccc(Cl)cc1C1NC(=O)Nc2cc(OC)c(OC)c(OC)c21` (centres unmarked) [9r]: “activity was restored”. On to `CC(C)c1cc(C(=O)Nc2ccc(F)c(Cl)c2)no1` [compound 1], for which, in series [7], the “increase in expression of SMN2” value is 2 fold. `COc1cc2c(c(OC)c1OC)C(c1cc(Br)ccc1F)CC(=O)N2` (centres unmarked) [compound 2]: in series [7], the “increase in expression of SMN2” value is 2 fold. As to `COc1cc2[nH]c(=O)nc(-c3cc(Cl)ccc3F)c2c(OC)c1OC` [compound 13], the “activity” value in series [1] is “inactive”. For the compound `COc1cc2c(c(OC)c1OC)C(c1cc(Cl)ccc1F)=NCC(=O)N2` [compound 14], in series [1], the “activity” value was “retained potency similar to the lead 2, although its efficacy was reduced”.

As to `COc1cc2c(c(OC)c1OC)C(c1cc(Cl)ccc1F)OC(=O)N2` (centres unmarked) [compound 16], the “activity” value in series [1] was “encouraging activity”. With `COc1cc2c(c(OC)c1OC)C(c1cc(Cl)ccc1F)OCC(=O)N2` (centres unmarked) [compound 19], the “activity” value in series [1] is “improved potency and efficacy”. The “aqueous solubility (in words)” value in series [2] is given as “improved aqueous solubility”. For the same compound, the “stability in mouse microsomes (in words)” value in series [3] is on record as “poor”. `COc1cc2c(c(OC)c1OC)C(c1cc(Cl)ccc1F)OCC(=O)N2C` (centres unmarked) [compound 21]: in series [1], the “activity” value was “not tolerated”. For the compound `COc1cc2c(c(OC)c1OC)C(C)(c1cc(Cl)ccc1F)OCC(=O)N2` (centres unmarked) [compound 23], the “activity” value in series [1] is given as “not tolerated”.
